The values that follow come from ChEMBL document CHEMBL4354866, “TREK Channel Family Activator with a Well-Defined Structure-Activation Relationship for Pain and Neurogenic Inflammation” (J Med Chem, 2020).

Active and inactive are the calls of the source.

The test system of test [1] is Mus musculus. Description: Analgesic activity in mouse model of spared nerve injury assessed as reduction in cold hyperalgesia at 30 mg/kg, ip measured at 7 days interval for up to 21 days post spared nerve injury by cold plantar test. Type of test: functional, organism-based. In short, it runs like this: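 Male mice (BALB/c or C57BL/6, 6-8 weeks) after SNI; compound given i.p. in 5% DMSO, 5% Tween 80, 90% saline. Mice acclimated 3 days on a 6 mm glass plate. A syringe packed with powdered dry ice was applied under the centre of the left hindpaw. Paw withdrawal latency was timed by stopwatch with a 30 s cutoff. Groups compared by unpaired t test or Mann-Whitney.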

The target of test [2] is T1, Potassium channel subfamily K member 2 (Homo sapiens) (UniProt O95069).
T1 sequence (whole entry): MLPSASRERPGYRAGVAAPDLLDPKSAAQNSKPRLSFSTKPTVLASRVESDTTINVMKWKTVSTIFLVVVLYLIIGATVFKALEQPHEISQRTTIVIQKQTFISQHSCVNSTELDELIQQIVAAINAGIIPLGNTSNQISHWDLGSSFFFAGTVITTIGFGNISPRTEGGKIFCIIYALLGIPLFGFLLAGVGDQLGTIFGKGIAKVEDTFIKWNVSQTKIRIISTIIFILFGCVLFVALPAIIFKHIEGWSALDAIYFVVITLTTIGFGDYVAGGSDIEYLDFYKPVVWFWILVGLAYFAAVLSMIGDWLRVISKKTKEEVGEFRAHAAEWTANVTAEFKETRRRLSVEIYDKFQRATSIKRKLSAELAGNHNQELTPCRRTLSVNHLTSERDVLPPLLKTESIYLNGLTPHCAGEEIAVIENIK
The test is described as follows: Activation of recombinant human TREK1 expressed in HEK293T cells assessed as increase in K+ current amplitude at 30 uM by whole cell voltage clamp electrophysiological analysis. Type of test: cell-based.

In test [3] the test system is Mus musculus. The test is described as follows: Analgesic activity in mouse assessed as increase in tail flick latency time at 5 mg/kg, ip at 52 degC by tail immersion test. Type of test: functional, organism-based. An outline of the steps:
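Male BALB/c or C57BL/6 mice, 6–8 weeks, acclimated in a holder 15 min/day for 3 days. Distal 3 cm of tail immersed at 5, 20, 40, 46 or 52 °C; flick latency recorded, cut-off 15 s. Compound i.p. in 5% DMSO/5% Tween 80/90% saline (1.25–10 mg/kg at 52 °C; 5 mg/kg across temperatures).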
On the technique in general: Hot-plate and tail-flick tests time the reaction to a heat stimulus.

In test [4] the test system is Mus musculus. Description: Analgesic activity in cerulein-induced mouse model of acute pancreatitis assessed as reduction in myeloperoxidase activity at 10 mg/kg, ip administered at 2 hrs interval for 10 hrs starting from post-first cerulein challenge and measured 12 hrs post-first cerulein challenge. It counts as functional, organism-based. In short, it runs like this:
(§1)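 Cerulein pancreatitis: 7 hourly i.p. injections of 50 µg/kg; 10 mg/kg compound i.p. at 2, 4, 6, 8 and 10 h. Mice killed at 12 h and pancreas harvested for MPO activity and H&E histology. Ten random fields per slide scored blind by two observers for edema, inflammatory infiltration and acinar necrosis; n = 6.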

The subject of test [5] is Mus musculus. Description: Analgesic activity in cerulein-induced mouse model of acute pancreatitis assessed as reduction in pancreatic necrosis at 10 mg/kg, ip administered at 2 hrs interval for 10 hrs starting from post-first cerulein challenge and measured 12 hrs post-first cerulein challenge by H and E staining based histopathological analysis. It counts as functional, organism-based. An outline of the steps: as §1

Test [6] relates to Mus musculus. Description: Analgesic activity in cerulein-induced mouse model of acute pancreatitis assessed as reduction in pancreatic inflammatory infiltration at 10 mg/kg, ip administered at 2 hrs interval for 10 hrs starting from post-first cerulein challenge and measured 12 hrs post-first cerulein challenge by H and E staining based histopathological analysis. It counts as functional, organism-based. In short, it runs like this: as §1

The subject of test [7] is Mus musculus. The test is described as follows: Analgesic activity in cerulein-induced mouse model of acute pancreatitis assessed as reduction in pancreatic edema at 10 mg/kg, ip administered at 2 hrs interval for 10 hrs starting from post-first cerulein challenge and measured 12 hrs post-first cerulein challenge by H and E staining based histopathological analysis. Type of test: functional, organism-based. An outline of the steps:
as §1

For test [8], the target named is T1, Potassium channel subfamily K member 2 (Homo sapiens). Description: Activation of recombinant human TREK1 expressed in HEK293T cells assessed as increase in K+ current amplitude at 1 mM by whole cell voltage clamp electrophysiological analysis. It counts as cell-based.

For the compound `CC(C)C[C@H](CN)CC(=O)O`, the result in the test on Mus musculus [1] was Active.

On to `COC(=O)[C@H]1CC[C@@H](C(=O)Nc2ccc(-c3nc4ccc(C)cc4s3)cc2)C1`, for which the outcome in test [2] was inactive.

Consider `Cc1ccc2nc(-c3ccc(NC(=O)C4CCCC4)cc3)sc2c1`, for which the outcome (in test [2]; in the test with Mus musculus [3]; in the test with Mus musculus [4]; in the test on Mus musculus [5]; in the test with Mus musculus [6]; with Mus musculus [7]) was inactive.

Regarding `C[N+](C)(C)CCSS(C)(=O)=O`, the outcome in test [8] was inactive.
